Consider five compounds from ChEMBL document CHEMBL1141290, “Lipoxazolidinones A, B, and C: antibacterial 4-oxazolidinones from a marine actinomycete isolated from a Guam marine sediment” (2007).

Common to all, as to format: functional
The subject of experiment [1] is Escherichia coli. The experiment is described as follows: Antimicrobial activity against Escherichia coli ATCC 25922 after 14 to 16 hrs by serial micro-broth dilution method. In outline:
(§1)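 MIC by serial broth microdilution following NCCLS standards, in cation-adjusted Mueller-Hinton broth. Final inoculum ~5 × 10^5 CFU/mL. Plates incubated at 35 °C for 14–16 h without CO2.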
(In broth dilution the organism is exposed to a series of concentrations in liquid medium.)

For experiment [2], the system named is Staphylococcus aureus. Nature of the experiment: Antimicrobial activity against methicillin-sensitive Staphylococcus aureus ATCC 29213 after 14 to 16 hrs by serial micro-broth dilution method. Summed up:
as §1

Experiment [3] deals with Haemophilus influenzae. Nature of the experiment: Antimicrobial activity against Haemophilus influenzae ATCC 49766 after 14 to 16 hrs by serial micro-broth dilution method. Summed up:
(§2)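 MIC by serial broth microdilution per NCCLS, in Haemophilus Test Medium. Final inoculum ~5 × 10^5 CFU/mL. Plates incubated at 35 °C for 14–16 h in a CO2 incubator.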

For experiment [4], the system named is Streptococcus pneumoniae. Nature of the experiment: Antimicrobial activity against penicillin-sensitive Streptococcus pneumoniae ATCC 49619 after 14 to 16 hrs by serial microbroth dilution method. Summed up: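 MIC by NCCLS serial broth microdilution in cation-adjusted Mueller-Hinton broth II with lysed horse blood. Final inoculum ~5 × 10^5 CFU/mL. Incubated at 35 °C for 14–16 h in a CO2 incubator.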

For experiment [5], the system named is Enterococcus faecalis. Nature of the experiment: Antimicrobial activity against vancomycin-sensitive Enterococcus faecalis ATCC 29212 after 14 to 16 hrs by serial microbroth dilution method. Summed up: as §1
Experiment [6] has as its system Haemophilus influenzae. The experiment is described as follows: Antimicrobial activity against Haemophilus influenzae ATCC 49247 after 14 to 16 hrs by serial micro-broth dilution method. In outline: as §2
Experiment [7] has as its system Staphylococcus aureus. Nature of the experiment: Antimicrobial activity against methicillin-resistant Staphylococcus aureus ATCC 43300 after 14 to 16 hrs by serial micro-broth dilution method. In outline: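 Broth microdilution MIC following NCCLS standards, using cation-adjusted Mueller-Hinton broth in ambient air without CO2. The final inoculum was about 5 × 10^5 CFU/mL.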

The test system of experiment [8] is Staphylococcus epidermidis. Nature of the experiment: Antimicrobial activity against Staphylococcus epidermidis ATCC 700582 after 14 to 16 hrs by serial microbroth dilution method. Summed up:
as §1

Experiment [9] concerns Staphylococcus epidermidis. Nature of the experiment: Antimicrobial activity against Staphylococcus epidermidis ATCC 700578 after 14 to 16 hrs by serial micro-broth dilution method. In outline: as §1
For experiment [10], the system named is Streptococcus pneumoniae. The experiment is described as follows: Antimicrobial activity against penicillin-resistant Streptococcus pneumoniae ATCC 51915 after 14 to 16 hrs by serial micro-broth dilution method. In outline: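 Broth microdilution MIC following NCCLS standards, using cation-adjusted Mueller-Hinton broth II with lysed horse blood and incubation in a CO2 incubator. The final inoculum was about 5 × 10^5 CFU/mL.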

Values after ≈ are worked out from the molar mass of the structure shown. Where only a bound is given, the exact number is not on record here.

In the case of `CCCCCCC/C(C)=C/C(=O)CC(=N)OC(CCCC)C(=O)O` (stereo not given), the MIC in [1] is > 32 µg/mL; in [2], 24 µg/mL (≈ 70.7 µM); in experiment [3], > 32 µg/mL; in experiment [4], > 32 µg/mL; in experiment [5], 32 µg/mL (≈ 94.3 µM); in experiment [6] it was > 32 µg/mL. For the same compound, the MIC in [7] is > 32 µg/mL.

Turning to `CC(=O)NC[C@H]1CN(c2ccc(N3CCOCC3)c(F)c2)C(=O)O1` [LINEZOLID], the MIC in experiment [1] is > 32 µg/mL; in [3], 12 µg/mL (≈ 35.6 µM); in [8] it was 1 µg/mL (≈ 2.96 µM); in experiment [9], 1 µg/mL (≈ 2.96 µM); in experiment [6], 12 µg/mL (≈ 35.6 µM); in experiment [7], 1.5 µg/mL (≈ 4.45 µM).

Take `CCCCCC/C(C)=C/C(=O)/C=C1\NC(=O)C(CCCC)O1` (stereo not given) [LIPOXAZOLIDINE C]: the MIC is > 32 µg/mL in experiment [1]; 4 µg/mL (≈ 13 µM) in experiment [2]; 5 µg/mL (≈ 16.3 µM) in [3]; 10 µg/mL (≈ 32.5 µM) in experiment [4]; 2 µg/mL (≈ 6.51 µM) in experiment [5]; 16 µg/mL (≈ 52 µM) in experiment [6]. Also, the MIC in [7] was 3 µg/mL (≈ 9.76 µM).

Take `CCCCCCC/C(C)=C/C(=O)/C=C1\NC(=O)C(CCCC)O1` (stereo not given) [LIPOXAZOLIDINONE A]: the MIC in [1] is > 32 µg/mL; in experiment [2], 0.9 µg/mL (≈ 2.8 µM); in experiment [3] it was 12 µg/mL (≈ 37.3 µM); in [4] it was 2.6 µg/mL (≈ 8.09 µM); in experiment [5], 1 µg/mL (≈ 3.11 µM); in experiment [8], 0.5 µg/mL (≈ 1.56 µM). Further, the MIC is 0.5 µg/mL (≈ 1.56 µM) in [9], 12 µg/mL (≈ 37.3 µM) in [6], 1 µg/mL (≈ 3.11 µM) in [7] and 4.7 µg/mL (≈ 14.6 µM) in [10].

With `CCCCCCC/C(C)=C/C(=O)/C=C1\NC(=O)C(CCCCC)O1` (stereo not given) [LIPOXAZOLIDINONE B], the MIC in experiment [1] is > 32 µg/mL; in experiment [2], 6 µg/mL (≈ 17.9 µM); in experiment [3] it was 16 µg/mL (≈ 47.7 µM); in [4] it was 8 µg/mL (≈ 23.8 µM); in [5] it was 3 µg/mL (≈ 8.94 µM); in experiment [8], 0.8 µg/mL (≈ 2.38 µM). Moreover, the MIC in experiment [9] stood at 1.3 µg/mL (≈ 3.87 µM); in [6] it was 12 µg/mL (≈ 35.8 µM); in experiment [7] it was 1.5 µg/mL (≈ 4.47 µM); in [10], 6 µg/mL (≈ 17.9 µM).
